Reference: article PMC2923871 (Journal of Medicinal Chemistry, 2010)
Read-outs that look alike come from different tables or passages of the source.

Assays:
[1] = phosphate buffer pH 7.4; previously reported compound; cited from earlier work
[2] = Pooled human liver microsomal assay; format: in vitro ADME; settings: pooled human liver microsomes, 0.5 μM compound, NADPH
Summary of the method: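 Microsomes at 0.5 mg/mL in 50 mM potassium phosphate, pH 7.4, reaction started with excess NADPH. Aliquots at 0, 3, 6, 9, 15 and 30 min quenched in acetonitrile, internal standard added, protein spun down, UPLC-MS/MS. Rate constant from exponential decay of compound/internal standard peak-area ratio. CLi scaled by incubation volume/mg protein and 52.5 mg protein/g liver. Verapamil positive control.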

[3] = system: bloodstream form T. b. brucei BS427; assay: Trypanocidal activity, Alamar Blue assay; format: cell-based
[4] = Chemical stability in phosphate buffer at pH 7.4; format: physicochemical; settings: pH 7.4, t1/2 pH 7.4, phosphate buffer pH 7.4
T. brucei = settings: cited from earlier work

For `COC(=O)[C@@H](C)NP(=O)(OC[C@H]1OC(C)(C)O[C@H]1C(=O)NO)Oc1ccc([N+](=O)[O-])cc1` (stereo partly drawn) [15a], which half-life [1] is on record?
The half-life was “about 50 min”.

Which “PHLM Cli” value [2] does the source give for `CCOC(=O)[C@H](NP(=O)(OC[C@H]1OC(C)(C)O[C@H]1C(=O)NO)Oc1ccccc1)C(C)C` (stereo partly drawn) [15f] here?
Its value is under 0.5 mL/min/g.

With `CCOC(=O)[C@H](NP(=O)(OC[C@H]1OC(C)(C)O[C@H]1C(=O)NO)Oc1ccc(C)cc1)C(C)C` (stereo partly drawn) [15l] as the compound, how does the “PHLM Cli” value [2] read?
The value was under 0.5 mL/min/g.

With `COC(=O)[C@@H](C)NP(=O)(OC[C@H]1OC(C)(C)O[C@H]1C(=O)NO)Oc1cccc(C)c1C` (stereo partly drawn) [15o] as the compound, how does the IC50 ([3]; Trypanosoma brucei) read?
The IC50 was 270 nM.

And the half-life [4]?
The half-life was 30 h.

With `CCOC(=O)[C@H](NP(=O)(OC[C@H]1OC(C)(C)O[C@H]1C(=O)NO)Oc1cccc(C)c1C)C(C)C` (stereo partly drawn) [15p] as the compound, how does the “PHLM Cli” value [2] read?
Its value is under 0.5 mL/min/g.

For `Cc1cccc(OP(=O)(N[C@@H](C(=O)OC(C)(C)C)C(C)C)OC[C@H]2OC(C)(C)O[C@H]2C(=O)NO)c1C` (stereo partly drawn) [15q], which increase in activity ([3]; 15q relative to 15a) is on record?
The increase in activity was “more than 5000 times”.

Which results are given for `CC1(C)O[C@H](COP(=O)(O)O)[C@H](C(=O)NO)O1` [compound 1, 2,3-O-Isopropylidene-4-erythrono hydroxamate]?
EC50 (T. brucei; T. brucei cell culture, previously reported compounds): > 330000 nM; activity against the parasite (T. brucei; result in words): inactive
